Data as given in ChEMBL document CHEMBL1949512, “RO4383596, an orally active KDR, FGFR, and PDGFR inhibitor: synthesis and biological evaluation” (Bioorg Med Chem, 2005).

Columns and labels:
[1] = molecular target: Epidermal growth factor receptor (Homo sapiens, UniProt P00533); experiment: Inhibition of human recombinant His-tagged intracellular domain of EGFR using biotin-EEEEYFELV as substrate by HTRF assay
[2] = Clearance in Wistar rat at 5 mg/kg, iv; assay type: ADME, organism-based; parameters: dose 5 mg/kg, route intravenous; conditions: in vivo
Summary of the method: (§1)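 Wistar rats received one dose, either iv 5 mg/kg via femoral arterial catheter (2% DMA/10% PEG400/88% of 40% HPBCD) or po 50 mg/kg (2% Klucel LF/0.1% Tween 80). Blood came from an implanted jugular catheter, up to 24 h (iv) or 48 h (po), into EDTA. Plasma LC-MS/MS; individual non-compartmental parameters were averaged.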

[3] = AUC in athymic nude mouse at 50 mg/kg, po; assay type: ADME, organism-based; parameters: dose 50 mg/kg, route oral; conditions: plasma
Summary of the method: (§2)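 Athymic nude mice received one dose, either iv 10 mg/kg in 2% DMA/10% PEG400/88% of 40% HPBCD in water, or po 50 mg/kg in 2% Klucel LF/0.1% Tween 80. Retro-orbital or terminal cardiac blood was drawn from 1 min (iv) or 5 min (po) to 24 h into EDTA. Plasma was analysed by LC-MS/MS. Composite parameters were obtained by non-compartmental analysis, with AUC extrapolated to infinity.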

[4] = Cmax in C57/BL6 mouse at 25 mg/kg, po bid for 5 days; assay type: ADME, organism-based; parameters: dose 25 mg/kg, route oral; conditions: in vivo
Summary of the method: (§3)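 Female C57/BL6 mice were dosed orally twice daily for 5 days with a suspension in 2% Klucel LF/0.1% Tween 80 in water. Six mice per dose were split into two subgroups of three, each sampled at alternate time points. Retro-orbital blood was taken at 0, 1, 4 and 8 h post-dose into EDTA, and plasma was analysed by LC-MS/MS. Parameters come from mean concentrations; AUC0–8h by linear trapezoidal rule; Cmax and Tmax as observed.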

[5] = AUC in C57/BL6 mouse at 50 mg/kg, po bid for 5 days; assay type: ADME, organism-based; parameters: dose 50 mg/kg, route oral; conditions: plasma; summary of the method: as §3
[6] = Half life in Wistar rat at 5 mg/kg, iv; assay type: ADME, organism-based; parameters: dose 5 mg/kg, route intravenous; conditions: in vivo; summary of the method: as §1
[7] = Cmax in C57/BL6 mouse at 100 mg/kg, po bid for 5 days; assay type: ADME, organism-based; parameters: dose 100 mg/kg, route oral; conditions: in vivo; summary of the method: as §3
HUVEC [8] = experiment: Antiangiogenic activity in HUVEC assessed as inhibition of bFGF-induced cell proliferation; conditions: Homo sapiens
Mus musculus = experiment: Antiangiogenic activity in C57/BL6 mouse cornea assessed as inhibition of bFGF-induced angiogenesis at 100 mg/kg, po bid for 5 days by corneal pocket assay relative to control; assay type: functional; conditions: 120 h
Summary of the method: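 bFGF-impregnated pellets were implanted in corneas of female C57/BL6 mice aged 5–7 weeks. Oral dosing twice daily began the same day for 5 days. The neovascularized area was quantitated against vehicle-treated animals (2% Klucel LF, 0.1% Tween 80 in water).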

[9] = molecular target: Protein kinase C alpha type (Homo sapiens, UniProt P17252); experiment: Inhibition of PKCalpha by IMAP assay
Summary of the method: (§4)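 IMAP fluorescence-polarization assay, in which phosphorylated fluorescent peptide substrates bind immobilized metal beads. Reactions ran at ATP three times Km.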

[10] = molecular target: Platelet-derived growth factor receptor (Homo sapiens, UniProt P09619+P16234); experiment: Inhibition of human recombinant His-tagged intracellular domain of PDGFR using biotin-EEEEYFELV as substrate by HTRF assay
Ephrin type-B receptor 3 = molecular target: T1, Ephrin type-B receptor 3 (Homo sapiens, UniProt P54753); experiment: Inhibition of EphB3
T1 sequence (P54753 whole entry): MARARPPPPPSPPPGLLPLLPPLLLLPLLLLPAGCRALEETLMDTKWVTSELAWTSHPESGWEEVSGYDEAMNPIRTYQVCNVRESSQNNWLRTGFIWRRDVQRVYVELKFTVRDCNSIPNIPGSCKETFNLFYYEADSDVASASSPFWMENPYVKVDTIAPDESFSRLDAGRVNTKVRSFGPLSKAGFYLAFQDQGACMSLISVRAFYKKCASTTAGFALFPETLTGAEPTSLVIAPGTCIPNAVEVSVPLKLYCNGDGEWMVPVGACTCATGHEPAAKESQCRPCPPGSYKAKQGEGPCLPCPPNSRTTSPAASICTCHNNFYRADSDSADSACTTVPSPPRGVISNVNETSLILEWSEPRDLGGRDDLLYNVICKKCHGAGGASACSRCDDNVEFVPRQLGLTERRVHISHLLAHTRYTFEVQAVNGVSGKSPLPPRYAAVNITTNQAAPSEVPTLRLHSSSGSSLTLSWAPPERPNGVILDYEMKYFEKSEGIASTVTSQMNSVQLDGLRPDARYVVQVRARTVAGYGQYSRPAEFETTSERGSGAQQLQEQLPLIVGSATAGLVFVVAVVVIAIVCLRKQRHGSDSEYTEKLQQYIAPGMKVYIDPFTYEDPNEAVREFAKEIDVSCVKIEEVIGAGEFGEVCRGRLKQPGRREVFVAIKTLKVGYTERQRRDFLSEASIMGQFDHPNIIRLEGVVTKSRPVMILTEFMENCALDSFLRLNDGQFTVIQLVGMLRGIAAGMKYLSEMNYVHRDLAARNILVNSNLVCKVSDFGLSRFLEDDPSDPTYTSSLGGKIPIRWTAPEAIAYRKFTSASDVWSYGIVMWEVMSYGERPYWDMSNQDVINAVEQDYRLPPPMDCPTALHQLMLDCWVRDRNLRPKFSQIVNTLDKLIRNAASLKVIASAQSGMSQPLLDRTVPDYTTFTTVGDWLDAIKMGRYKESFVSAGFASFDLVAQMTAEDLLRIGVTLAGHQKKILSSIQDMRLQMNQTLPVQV

[11] = Cmax in athymic nude mouse at 50 mg/kg, po; assay type: ADME, organism-based; parameters: dose 50 mg/kg, route oral; conditions: in vivo; summary of the method: as §2
MDA-MB-435 = experiment: Antiproliferative activity against human MDA-MB-435 cells
[12] = molecular target: Mitogen-activated protein kinase 1 (Homo sapiens, UniProt P28482); experiment: Inhibition of ERK2 by IMAP assay; summary of the method: as §4
[13] = AUC in C57/BL6 mouse at 25 mg/kg, po bid for 5 days; assay type: ADME, organism-based; parameters: dose 25 mg/kg, route oral; conditions: plasma; summary of the method: as §3
[14] = Tmax in Wistar rat at 50 mg/kg, po; assay type: ADME, organism-based; parameters: dose 50 mg/kg, route oral; conditions: in vivo
Summary of the method: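 Wistar rats, single oral dose 50 mg/kg as suspension in 2% Klucel LF, 0.1% Tween 80 in water, 5 mL/kg. Jugular catheter blood at 5, 15, 30 min and 1, 3, 6, 12, 24, 48 h; EDTA plasma, LC-MS/MS. Tmax taken from concentration–time profiles; individual-animal parameters averaged.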

[15] = Volume of distribution at steady state in Wistar rat at 5 mg/kg, iv; assay type: ADME, organism-based; parameters: dose 5 mg/kg, route intravenous; conditions: in vivo, read-out: Vdss
Summary of the method: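 Single 5 mg/kg iv dose to Wistar rats via femoral arterial catheter, vehicle 2% DMA, 10% PEG400, 88% of 40% HPBCD in water, 2.5 mL/kg. Jugular blood at 1, 7, 15, 30 min and 1, 3, 6, 12, 24 h; plasma by LC-MS/MS. Vdss by non-compartmental analysis per animal, averaged.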

[16] = molecular target: Cyclin-dependent kinase 1/cyclin B1 (Homo sapiens, UniProt P06493); experiment: Inhibition of CDK1/cyclin B by IMAP assay; assay type: protein-complex assay; summary of the method: as §4
HUVEC [17] = experiment: Antiangiogenic activity in HUVEC assessed as inhibition of VEGF-induced cell proliferation; conditions: Homo sapiens
[18] = Tmax in C57/BL6 mouse at 50 mg/kg, po bid for 5 days; assay type: ADME, organism-based; parameters: dose 50 mg/kg, route oral; conditions: in vivo; summary of the method: as §3

Sequence of Cyclin-dependent kinase 1/cyclin B1 (P06493 whole entry): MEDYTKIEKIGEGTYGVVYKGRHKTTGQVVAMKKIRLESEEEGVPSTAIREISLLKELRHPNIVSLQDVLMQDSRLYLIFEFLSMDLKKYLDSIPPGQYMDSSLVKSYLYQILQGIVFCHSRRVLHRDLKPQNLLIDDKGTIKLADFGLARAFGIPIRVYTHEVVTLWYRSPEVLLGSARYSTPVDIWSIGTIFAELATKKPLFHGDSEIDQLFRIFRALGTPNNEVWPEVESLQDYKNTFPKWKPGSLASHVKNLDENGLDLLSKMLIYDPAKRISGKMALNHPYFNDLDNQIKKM
Sequence of Cyclin-dependent kinase 1/cyclin B1 (P14635 whole entry, further chain): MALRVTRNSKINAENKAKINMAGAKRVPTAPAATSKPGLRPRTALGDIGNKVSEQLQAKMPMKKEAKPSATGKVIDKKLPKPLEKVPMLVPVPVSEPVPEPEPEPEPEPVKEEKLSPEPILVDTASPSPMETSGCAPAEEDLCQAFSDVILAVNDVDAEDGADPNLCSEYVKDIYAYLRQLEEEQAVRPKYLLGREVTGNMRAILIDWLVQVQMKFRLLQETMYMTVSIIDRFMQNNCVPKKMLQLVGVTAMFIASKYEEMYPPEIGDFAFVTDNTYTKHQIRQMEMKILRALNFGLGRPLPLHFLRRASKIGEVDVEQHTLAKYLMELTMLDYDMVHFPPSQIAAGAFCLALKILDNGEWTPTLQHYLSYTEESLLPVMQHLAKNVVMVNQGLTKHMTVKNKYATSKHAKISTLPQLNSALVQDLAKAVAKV
Sequence of Epidermal growth factor receptor (P00533 whole entry, the tested form may be a part): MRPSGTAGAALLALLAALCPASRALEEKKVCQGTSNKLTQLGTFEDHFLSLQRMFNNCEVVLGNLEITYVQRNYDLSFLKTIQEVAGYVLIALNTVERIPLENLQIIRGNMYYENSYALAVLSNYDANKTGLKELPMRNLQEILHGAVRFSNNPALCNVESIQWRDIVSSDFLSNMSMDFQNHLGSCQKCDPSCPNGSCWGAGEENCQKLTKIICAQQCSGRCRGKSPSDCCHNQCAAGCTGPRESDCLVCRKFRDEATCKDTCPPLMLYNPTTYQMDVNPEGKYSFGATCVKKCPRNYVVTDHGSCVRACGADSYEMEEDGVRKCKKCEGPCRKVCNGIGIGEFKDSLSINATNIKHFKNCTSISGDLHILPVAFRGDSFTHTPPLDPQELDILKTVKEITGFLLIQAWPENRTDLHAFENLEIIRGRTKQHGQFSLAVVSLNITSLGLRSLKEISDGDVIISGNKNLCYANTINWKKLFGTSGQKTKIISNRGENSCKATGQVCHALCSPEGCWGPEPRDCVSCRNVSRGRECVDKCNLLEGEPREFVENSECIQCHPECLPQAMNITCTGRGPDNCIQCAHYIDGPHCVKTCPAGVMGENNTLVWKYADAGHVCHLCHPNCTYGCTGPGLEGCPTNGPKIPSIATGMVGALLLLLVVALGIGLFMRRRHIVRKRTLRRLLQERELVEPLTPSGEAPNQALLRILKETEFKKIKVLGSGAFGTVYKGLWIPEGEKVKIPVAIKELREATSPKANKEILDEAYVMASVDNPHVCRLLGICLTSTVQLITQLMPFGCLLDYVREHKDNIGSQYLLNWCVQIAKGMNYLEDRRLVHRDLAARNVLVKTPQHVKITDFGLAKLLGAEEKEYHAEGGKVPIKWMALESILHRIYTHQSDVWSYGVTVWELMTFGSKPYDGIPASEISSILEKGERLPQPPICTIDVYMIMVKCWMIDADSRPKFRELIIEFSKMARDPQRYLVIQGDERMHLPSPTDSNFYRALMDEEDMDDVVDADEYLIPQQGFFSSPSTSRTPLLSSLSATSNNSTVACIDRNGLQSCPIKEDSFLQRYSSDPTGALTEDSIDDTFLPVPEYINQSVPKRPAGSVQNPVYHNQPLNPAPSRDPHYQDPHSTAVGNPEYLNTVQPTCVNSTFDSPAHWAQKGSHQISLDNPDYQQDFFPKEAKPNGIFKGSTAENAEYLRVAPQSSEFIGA
Sequence of Mitogen-activated protein kinase 1 (P28482 whole entry): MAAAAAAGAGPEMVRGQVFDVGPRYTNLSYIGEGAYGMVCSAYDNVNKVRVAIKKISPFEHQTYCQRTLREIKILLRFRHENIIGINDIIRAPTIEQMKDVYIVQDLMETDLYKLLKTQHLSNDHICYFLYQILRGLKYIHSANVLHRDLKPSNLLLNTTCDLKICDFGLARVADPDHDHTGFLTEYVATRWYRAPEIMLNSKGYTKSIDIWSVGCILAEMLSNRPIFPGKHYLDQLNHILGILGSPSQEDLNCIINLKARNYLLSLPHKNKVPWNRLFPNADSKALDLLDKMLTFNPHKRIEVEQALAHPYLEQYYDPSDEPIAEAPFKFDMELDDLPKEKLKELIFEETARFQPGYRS

Work on `COc1ccc(N2Cc3cnc(Nc4ccccc4)nc3N([C@@H]3CC[C@@H](O)C3)C2=O)cc1` (racemic) yielded an IC50 [1] of 310 nM, a clearance [2] of 23.1 mL/min/kg and an AUC [3] of 51300 ng·h/mL. It also gave a Cmax [4] of 12000 ng/mL, an AUC at 120 h [5] of 75500 ng·h/mL and a half-life [6] of 6 h. It also gave a Cmax [7] of 47700 ng/mL, an IC50 (HUVEC [8]) of 150 nM and an inhibition in vivo at 100 mg/kg (Mus musculus) of 97%. The IC50 [9] was over 125000 nM, the IC50 [10] was 33 nM and the IC50 (Ephrin type-B receptor 3) was 1090 nM. For the same compound, the Cmax [11] was 16500 ng/mL, the IC50 (MDA-MB-435) was 4200 nM and the IC50 [12] was 3040 nM. It also gave an AUC at 120 h [13] of 30000 ng·h/mL, a Tmax [14] of 5.3 h and a Vd [15] of 5.3 L/kg. The IC50 [16] was over 125000 nM, the IC50 (HUVEC [17]) was 68 nM and the Tmax [18] was 0.5 h.
